An excerpt weighted towards active compounds, which were near 3% of everything screened.
CASP6 VEID inh – human caspase-6 inhibitors, primary screen, biochemical, VEID-R110 fluorescence, single point, set 2. P55212. purified caspase-6, Z-VEID-R110 cleavage fluorescence. inhibition, % at 12.5 µM. actives 0.53% (n = 350,000);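 active = mean inhibition across replicates at least about 35%, with every replicate also reaching that limit, limit read from the data; inconclusive = only one of the two criteria met; inactive = neither criterion met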;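 also: 0% = median of neutral control wells and 100% = no fluorescence left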
MITF TRPM1 HTS – activators of MITF-driven TRPM1 promoter reporter, primary screen, cell-based, SK-MEL-5, luciferase, single point. actives 0.75% (n = 300,000). SK-MEL-5 TRPM1-promoter luciferase, 24 h; % of positive control, neutral wells = 0. activation, % at 12.5 µM;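 active = mean activation of at least 80% with every replicate also reaching 80%; inconclusive = mean reaches 80% but some replicate falls short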;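 also: 0% = neutral control wells and 100% = parthenolide positive control wells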
NSD2 inh – NSD2 histone methyltransferase inhibitors, primary screen, biochemical, AlphaScreen, single concentration, set 2; NSD2 peptide methylation, 120 min; inhibition, % at 12.5 µM; actives 0.54% (n = 310,000); in the data active = inhibition above about 50%
Target sequence (O96028 whole entry, looked up): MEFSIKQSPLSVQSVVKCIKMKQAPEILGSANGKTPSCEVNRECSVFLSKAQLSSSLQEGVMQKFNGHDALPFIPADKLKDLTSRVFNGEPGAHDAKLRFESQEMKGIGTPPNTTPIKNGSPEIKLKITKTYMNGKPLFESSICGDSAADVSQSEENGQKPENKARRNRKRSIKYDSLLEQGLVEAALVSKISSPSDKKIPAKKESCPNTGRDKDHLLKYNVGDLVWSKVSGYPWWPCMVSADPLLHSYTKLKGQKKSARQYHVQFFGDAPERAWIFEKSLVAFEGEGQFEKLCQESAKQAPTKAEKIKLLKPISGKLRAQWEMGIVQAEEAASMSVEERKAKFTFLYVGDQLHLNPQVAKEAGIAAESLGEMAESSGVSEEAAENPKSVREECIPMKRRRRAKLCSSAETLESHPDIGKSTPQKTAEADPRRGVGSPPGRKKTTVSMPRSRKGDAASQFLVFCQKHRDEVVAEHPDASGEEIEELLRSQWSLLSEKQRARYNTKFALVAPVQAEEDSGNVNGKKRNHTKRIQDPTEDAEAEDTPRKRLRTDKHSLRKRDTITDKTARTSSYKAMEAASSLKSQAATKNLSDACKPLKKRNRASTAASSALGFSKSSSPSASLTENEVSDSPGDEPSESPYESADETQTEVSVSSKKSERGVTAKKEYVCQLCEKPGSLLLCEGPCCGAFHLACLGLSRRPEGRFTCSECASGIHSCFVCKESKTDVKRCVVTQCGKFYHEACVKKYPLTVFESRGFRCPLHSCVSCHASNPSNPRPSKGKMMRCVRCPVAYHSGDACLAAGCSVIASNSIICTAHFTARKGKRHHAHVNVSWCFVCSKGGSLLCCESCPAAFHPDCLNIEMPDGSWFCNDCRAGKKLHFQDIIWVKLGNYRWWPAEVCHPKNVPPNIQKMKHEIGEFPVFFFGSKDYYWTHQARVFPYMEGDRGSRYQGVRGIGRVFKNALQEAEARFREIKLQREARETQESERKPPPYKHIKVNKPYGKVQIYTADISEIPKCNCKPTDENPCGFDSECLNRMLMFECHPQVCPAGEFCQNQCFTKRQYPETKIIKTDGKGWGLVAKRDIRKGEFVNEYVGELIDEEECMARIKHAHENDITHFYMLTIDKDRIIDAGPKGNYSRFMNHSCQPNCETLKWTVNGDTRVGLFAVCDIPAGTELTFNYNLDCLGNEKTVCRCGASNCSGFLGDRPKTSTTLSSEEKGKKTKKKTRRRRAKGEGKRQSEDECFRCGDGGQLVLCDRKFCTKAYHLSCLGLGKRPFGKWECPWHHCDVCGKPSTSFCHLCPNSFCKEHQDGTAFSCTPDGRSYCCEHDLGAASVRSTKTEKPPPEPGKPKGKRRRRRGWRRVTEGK
esBAF inh – Bmi1 luciferase reporter increase in mESCs, primary screen, esBAF inhibitor project, mouse ES cells, Bmi1 luciferase knock-in, single point. actives 2% (n = 350,000). reporter increase, % at 12.5 µM. 24 h; 100% = twice the neutral-well signal; in the data active = activation above about 40%; inconclusive = no clear call, values can overlap the other calls;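 also: 0% = median of the plate's neutral control wells and 100% = double that signal; a rise in the Bmi1 reporter signal indicates esBAF inhibition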
XiGFP reactiv – activators of inactive X chromosome reactivation, primary screen, imaging, XiGFP fibroblasts, GFP high-content imaging, set 2; XiGFP mouse fibroblasts, % GFP-positive cells imaging, 3 d; cells co-treated with 5-aza-dC sensitizer; scaled so ellipticine positive control = 100%; actives 0.055% (n = 360,000); activation, % at 7.58 µM;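 active = mean normalized replicate activation at least 10% and every replicate at or above 10%; inconclusive = only one of the two criteria met; inactive = mean below 10% and not all replicates reach 10%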;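 also: 0% = median of on-plate neutral control wells and 100% = ellipticine 6 µM median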
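Assay system – SV40-immortalized XiGFP fibroblast cells, line 68-5-11 · Buffer or medium – DMEM supplemented with 5-aza-dC as sensitizing agent · Dosing – one concentration, pinned · Benchmarks – positive control ellipticine, 6 µM final · Times – 3 days compound exposure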
Wnt act – Wnt/beta-catenin pathway activators, primary screen, cell-based, plate reader, single point | Wnt/beta-catenin reporter cell assay, activator | activation, % at 9.35 µM | actives 1.2% (n = 300,000) | AID 743398, 2014; in the data active = activation above about 30%, passing the limit was not always enough; inconclusive = no clear call, values can overlap the other calls;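 also: 0% = neutral control wells and 100% = positive control wells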
* marks the source's active call; other numbers are inactive results; ? = inconclusive; . = not tested or not shown.

SMILES | CASP6 VEID inh | MITF TRPM1 HTS | NSD2 inh | esBAF inh | XiGFP reactiv | Wnt act
C[C@@H]1CN([C@H](C)CO)C(=O)c2cc(-c3cncnc3)cnc2O[C@H]1CN(C)C(=O)c1cccc(F)c1 | -2.0 | . | . | -0.9 | -0.9 | .
O=C(C[C@H]1C=C[C@H](NS(=O)(=O)c2ccccc2)[C@H](CO)O1)N1CCN(c2ccccc2)CC1 | 0.9 | . | . | . | -0.8 | .
Cc1ccc(Nc2ncccc2C(=O)O)cc1C | -0.2 | 1.1 | . | 49.1* | 0.0 | 6.1
Cc1ccc(CNC(=O)c2cnc3ccccc3n2)cc1 | -6.4 | 6.8 | -7.6 | 12.2 | 0.0 | 11.6
Clc1cccc(CNc2ccn3nc(-c4cccs4)cc3n2)c1 | 3.2 | . | -3.1 | 58.6* | 0.0 | 49.5*
Cc1ccc(C)c(Nc2nc(N)c3ccccc3n2)c1 | 0.2 | 47.0 | -2.3 | . | -0.1 | 33.1*
Clc1ccc(-c2nc3ccccc3[nH]2)cn1 | 1.3 | 57.0 | -3.0 | 49.8* | -0.2 | 0.1
CC(=O)Nc1cccc(-c2csc(Nc3ccc(C)cn3)n2)c1 | . | 119.0* | 0.0 | . | 0.0 | .
O=C(c1cc2ccccc2oc1=O)N1CCN(c2ccccn2)CC1 | . | 13.2 | -5.2 | -0.8 | . | 0.6
CNC(=S)N/N=C/c1c(C)nn(-c2ccccc2)c1Cl | . | 53.0 | 0.5 | . | . | .
Cc1cc(Nc2ccccc2)n(C(=O)c2ccc(Cl)cc2)n1 | 4.7 | 13.7 | . | 52.9* | . | .
C[C@H]1CN([C@@H](C)CO)C(=O)Cc2cc(NC(=O)Nc3ccc4c(c3)OCO4)ccc2O[C@@H]1CN(C)Cc1ccc(-c2ccccc2)cc1 | 4.5 | . | . | 4.0 | -0.6 | .
CC(=O)Nc1ccc(-c2csc(Nc3cccc(C)n3)n2)cc1 | 0.0 | 87.0* | 0.1 | . | -0.2 | 47.7*
COc1ccccc1-c1coc2cc(OC(=O)N3CCOCC3)ccc2c1=O | 5.5 | . | 0.9 | 31.9 | 0.3 | 16.1
COc1ccc(S(=O)(=O)N(C)C[C@H]2OCCCC[C@H](C)Oc3ccc(NC(=O)Nc4c(C)noc4C)cc3C(=O)N([C@H](C)CO)C[C@H]2C)cc1 | -3.4 | . | . | -1.0 | 0.1 | .
CN(C)C(=O)c1cccc(-c2csc(N3CCC(C(N)=O)CC3)n2)c1 | 4.3 | . | . | . | 0.0 | 15.7
COc1ccc(NC(=O)CSc2ccccc2)c(OC)c1 | . | 39.1 | -3.1 | 55.6* | . | .
C[C@@H]1CN([C@@H](C)CO)C(=O)Cc2cc(NS(C)(=O)=O)ccc2O[C@H]1CN(C)Cc1ccncc1 | 13.5 | . | . | -1.3 | 0.1 | .
C[C@H]1CN([C@@H](C)CO)C(=O)c2cc(-c3cccc(F)c3)cnc2O[C@H]1CN(C)Cc1cccnc1 | 2.3 | . | . | -2.6 | 1.1 | .
O=C1NC(=Nc2ccc(O)cc2)S/C1=C/c1ccco1 | 39.3* | -11.9 | -1.6 | 7.4 | 0.0 | -0.2
Cc1c(CC(C)C)nc(N)c(C#N)c1-c1ccccc1 | . | -3.4 | -2.8 | 86.9* | . | .
Cc1nc2ccc(NC(=O)c3cccs3)cc2s1 | -2.3 | 120.6* | -1.2 | . | -0.1 | 24.5
Cc1ccc(C(=O)NCC#N)cc1 | -1.1 | -4.7 | -1.8 | . | 0.2 | -0.3
NC(=O)C1CCN(c2nc(-c3cccnc3)cs2)CC1 | . | -12.0 | . | -13.0 | 0.0 | -4.1
CNC(=O)C[C@H]1CC[C@@H]2[C@H](COc3ccc(NC(=O)Cc4cccs4)cc3C(=O)N2C)O1 | . | . | . | -4.4 | 0.0 | .
SMILES | CASP6 VEID inh | MITF TRPM1 HTS | NSD2 inh | esBAF inh | XiGFP reactiv | Wnt act
c1ccc(Sc2ncnc3c2oc2ccccc23)cc1 | . | 52.0 | -1.8 | 70.6* | . | .
CC1(C)Cc2c(cnn2-c2ccc(F)cc2)C(NC(=O)C2=NNC(=O)CC2)C1 (centres undefined) | -2.7 | 31.0 | -0.9 | 51.9* | 0.0 | -0.9
S=C(Nc1ccccc1Cl)N1CCC(c2ccccc2)C1 (centres undefined) | -0.9 | 38.7 | -0.4 | . | 0.0 | 16.2
COc1ccc(-c2cc3ncc(-c4ccccc4)c(N)n3n2)cc1 | -1.1 | 147.5* | -2.1 | . | -0.9 | 6.1
C[C@H](CO)N1C[C@H](C)[C@@H](CN(C)C(=O)C2CC2)Oc2cc(-c3ccccc3F)ccc2S1(=O)=O | -3.9 | . | . | 0.0 | 0.8 | .
CSc1nnc2sc3cc(C)ccc3n12 | 1.8 | . | -1.1 | 18.7 | -0.2 | 15.6
Cc1cc(C)c(C(=O)C(C)OC(=O)C2=COCCO2)cc1C (centres undefined) | 58.0* | 16.5 | -5.7 | 0.7 | 0.0 | 5.5
CCCn1c(SCC(=O)NC2CCCCC2)nnc1-c1ccncc1 | . | -11.0 | -3.6 | -2.0 | . | 54.2*
COc1ccc(C2=Cc3ccc(OC(C)=O)cc3OC2)cc1 | -2.6 | 103.5* | . | 78.3* | 0.0 | 13.7
C[C@H]1CCCCO[C@H](CN(C)C(=O)Nc2ccc(C(F)(F)F)cc2)[C@@H](C)CN([C@@H](C)CO)C(=O)c2cc(NC(=O)Nc3ccc4c(c3)OCO4)ccc2O1 | -1.7 | . | . | 5.4 | 0.1 | .
CC(=O)N(C)C[C@H]1Oc2cc(C#CC(C)(C)O)ccc2S(=O)(=O)N([C@H](C)CO)C[C@@H]1C | -1.8 | . | . | 0.7 | -0.8 | .
CO[C@H]1CN(C)C(=O)c2ccc(NC(=O)c3ccccc3)cc2OC[C@@H](C)N(C(=O)C2CC2)C[C@@H]1C | . | . | . | -2.0 | 0.1 | .
O=C(C[C@@H]1CC[C@@H](NC(=O)CC2CC2)[C@@H](CO)O1)NCc1ccc(Cl)cc1 | 0.4 | . | . | -1.8 | 0.3 | .
Cc1ccc(OCC(=O)NCc2ccccn2)c(Br)c1 | . | 65.5 | -1.7 | 55.5* | . | .
CCOC(=O)c1ccc(NS(=O)(=O)N2CCCCCC2)cc1 | . | 19.4 | 0.2 | 47.3* | . | -2.2
CNc1c([N+](=O)[O-])cnn1-c1ccc(Cl)cc1Cl | . | 5.5 | 4.0 | -5.1 | . | -0.9
COc1cc(Cl)ccc1OCc1cc(C(=O)NCc2cc(C(C)C)no2)no1 | -4.6 | 60.2 | -2.2 | 79.1* | 0.3 | 51.3*
C[C@@H]1C(=O)N[C@@H](c2cccc(Cl)c2)CC=CC[C@H](C)Oc2ccccc2C(=O)N1C (mixture of isomers) | . | . | . | . | 0.2 | .
CC#CCOCC1CNC(=O)O1 (centres undefined) | 0.6 | . | 0.0 | -10.8 | -0.2 | 429.0*
O=S(=O)(O)c1cc(O)c(N=Nc2ccc(O)cc2O)c2ccccc12 | 52.0* | -37.2 | 92.4* | -23.9 | 0.0 | -5.3
Nc1ccc2c(c1)C(=O)c1ccc(Br)cc1-2 | -1.6 | 14.5 | 0.3 | 0.9 | 0.0 | 20.1
Cc1cccc(NC(=O)c2ccc(S(=O)(=O)N(C)C)cc2)n1 | . | 11.0 | -0.9 | 49.4* | . | .
CCN1CCc2nc(NC(=O)c3ccc4c(c3)OCCO4)sc2C1 | . | . | 14.0 | 41.5* | . | 21.9
C[C@@H]1CN([C@@H](C)CO)C(=O)c2cccc(NC(=O)c3ccc(-c4nccs4)cc3)c2O[C@@H]1CN(C)S(=O)(=O)c1ccc(Cl)cc1 | 0.1 | . | . | -3.5 | -0.4 | .
Cc1ccc(S(=O)(=O)NCc2ccccc2)cc1C(=O)N1CC(C)CC(C)C1 (centres undefined) | 4.1 | 0.6 | -11.8 | -8.0 | 0.0 | -0.9
C[C@@H]1CCCCO[C@@H](CN(C)C(=O)Nc2ccc3c(c2)OCO3)[C@@H](C)CN([C@H](C)CO)C(=O)c2cc(NC(=O)NC3CCCCC3)ccc2O1 | . | . | . | 0.9 | 0.0 | .

Screens deposited in PubChem BioAssay by Broad Institute.
